These results are taken from ChEMBL document CHEMBL1177840, “Trifluoromethyl-promoted homocamptothecins: synthesis and biological activity” (Eur J Med Chem, 2010).

In one data set the test system is A549. Put plainly: Cytotoxicity against human A549 cells after 3 days by MTT assay. To be noted: A549, 3 days. Background: Formazan colour is commonly taken as a measure of viable cells.
In the next data set the test system is MDA-MB-435. Description: Cytotoxicity against human MDA-MB-435 cells after 3 days by MTT assay. As to conditions: MDA-MB-435, 3 days.
In the next data set the test system is LoVo. Put plainly: Cytotoxicity against human LoVo cells after 3 days by MTT assay.
The test system of data set [1] is Lewis lung carcinoma cell line. Put plainly: Antitumor activity against mouse LLC transplanted in C57BL/6 mouse assessed as tumor weight at 0.5 mg/kg, ip qd for 5 days (RVb = 1.8 +/- 0.47 g). The format is functional. As to conditions: route intraperitoneal. In a few lines: (§1)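 Male C57BL/6 mice (18–20 g) received Lewis lung carcinoma cells subcutaneously in the right axilla. Starting 3 days after implantation, they were dosed i.p. once daily for 5 consecutive days; controls received normal saline. Tumors were excised and weighed on day 14 post-implantation. Growth inhibition was calculated from the average tumor weight of the test group versus the control group.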

The subject of data set [2] is Lewis lung carcinoma cell line. Description: Antitumor activity against mouse LLC transplanted in C57BL/6 mouse assessed as tumor growth inhibition at 0.5 mg/kg, ip qd for 5 days. It is filed as functional. As to conditions: 120 h, route intraperitoneal. In short, it runs like this:
as §1

The test system of data set [3] is Mus musculus. Put plainly: Toxicity in C57BL/6 mouse at 0.5 mg/kg, ip qd for 5 days. It is filed as organism-based. To be noted: in vivo, 120 h. Also noted: dose 0.5 mg/kg, route intraperitoneal.
Data set [4] concerns Mus musculus. Put plainly: Toxicity in C57BL/6 mouse assessed as body weight at 0.5 mg/kg, ip qd for 5 days ( RVb = 19.06 +/- 1.35 g). Also noted: dose 0.5 mg/kg, route intraperitoneal. As to conditions: in vivo, 120 h. The format is organism-based.
Data set [5] addresses T1, Topoisomerase I (Bos taurus) (UniProt Q2HPH0).
T1 sequence (whole entry): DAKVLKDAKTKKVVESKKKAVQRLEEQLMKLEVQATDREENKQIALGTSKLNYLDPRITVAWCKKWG
Put plainly: Inhibition of calf thymus topoisomerase 1-mediated relaxation of supercoiled pBR322 by agarose gel electrophoresis. In short, it runs like this:
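Reactions incubated 15 min at 37 °C, then stopped with SDS (0.5% final). After loading buffer was added, products were separated on 0.8% agarose in TAE buffer for 40 min at 120 V. Gels were stained with ethidium bromide at room temperature and photographed under UV transillumination.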

Each structure is given as a SMILES string. Active and inactive are the calls of the source. The calls are words filed in the database; no cut-off is given here.

The term IC50 denotes the concentration that gives 50% inhibition. Read a high IC50 as lower potency. For `CCC1(O)CC(=O)OCc2c1cc1n(c2=O)Cc2c-1nc1ccc(O)cc1c2C` (centres undefined), the IC50 came out at 9.89 µM in the data set on A549, 3.39 µM in the data set on MDA-MB-435 and 7.09 µM in the data set on LoVo.

The term inhibition in vivo denotes how much of the control response was suppressed. Take `CCC1(O)CC(=O)OCc2c1cc1n(c2=O)Cc2c-1nc1cccc(OC)c1c2C` (centres undefined): the Activity is given as 1.38 g in data set [1], “Non-toxic” in the data set on Mus musculus [3] and 19.77 g in the data set with Mus musculus [4]. Besides, the IC50 in the data set on A549 was 10.9 µM; with MDA-MB-435 it was 7.73 µM; with LoVo it was 5.47 µM. Besides, in data set [2], the inhibition in vivo at 0.5 mg/kg turned out to be 23.2%.

As to `CCC1(O)CC(=O)OCc2c1cc1n(c2=O)Cc2c-1nc1ccc(C(F)(F)F)cc1c2C` (centres undefined), the IC50 with A549, with MDA-MB-435 and in the data set on LoVo was over 225 µM throughout.

As for `CCC1(O)CC(=O)OCc2c1cc1n(c2=O)Cc2c-1nc1ccccc1c2C` (centres undefined), the results for the Activity (in data set [1]; in the data set with Mus musculus [3]; in the data set on Mus musculus [4]) were 1.06 g, “Non-toxic” and 18.8 g, respectively. The 50% inhibitory concentration (IC50) in the data set with A549 was 0.468 µM; with MDA-MB-435 it was 3.88 µM; with LoVo it was 1.16 µM. Also, in data set [5], the inhibition result was “Active”. In addition, in data set [2], the inhibition in vivo at 0.5 mg/kg is 41.2%.

`CCC1(O)CC(=O)OCc2c1cc1n(c2=O)Cc2c-1nc1ccc(OC)cc1c2C` (centres undefined): the IC50 in the data set with A549 turned out to be 3.52 µM; with MDA-MB-435, 2.61 µM; in the data set on LoVo, 1.32 µM.

With `CCC1(O)CC(=O)OCc2c1cc1n(c2=O)Cc2c-1nc1ccc(Br)cc1c2C` (centres undefined), the IC50 in the data set with A549 was found to be 29.1 µM; with MDA-MB-435, 30.9 µM; in the data set with LoVo, 2.31 µM.

Turning to `CCC1(O)CC(=O)OCc2c1cc1n(c2=O)Cc2c-1nc1ccc(Br)cc1c2C(F)(F)F` (racemic), the IC50 with A549 stood at 27.9 µM; with MDA-MB-435, 11 µM; in the data set with LoVo, 13.3 µM.

In the case of `CCC1(O)CC(=O)OCc2c1cc1n(c2=O)Cc2c-1nc1ccccc1c2C(F)(F)F` (racemic), the Activity in data set [1] is reported as 0.98 g; in the data set on Mus musculus [3], “Non-toxic”; with Mus musculus [4], 19.16 g. Besides, the IC50 in the data set with A549 came out at 0.313 µM; with MDA-MB-435, 2.33 µM; in the data set on LoVo it was 1.29 µM. The inhibition result in data set [5] is “Active”. Further, the inhibition in vivo at 0.5 mg/kg in data set [2] turned out to be 45.6%.

Consider `CCC1(O)CC(=O)OCc2c1cc1n(c2=O)Cc2c-1nc1ccc(C(F)(F)F)cc1c2C(F)(F)F` (racemic), for which the IC50 is 20.3 µM in the data set with A549, 5.32 µM in the data set on MDA-MB-435 and 22.9 µM in the data set with LoVo.

With `CCC1(O)CC(=O)OCc2c1cc1n(c2=O)Cc2c-1nc1ccc(OC)cc1c2C(F)(F)F` (racemic), the IC50 in the data set on A549 was 0.832 µM; with MDA-MB-435, 21.4 µM; with LoVo, 14.6 µM.

On to `CCC1(O)CC(=O)OCc2c1cc1n(c2=O)Cc2c-1nc1ccc(O)cc1c2C(F)(F)F` (racemic), for which the IC50 in the data set on A549 was found to be 16.2 µM; in the data set on MDA-MB-435, 11.2 µM; with LoVo, 4.01 µM.

As to `CCC1(O)CC(=O)OCc2c1cc1n(c2=O)Cc2c-1nc1cccc(OC)c1c2C(F)(F)F` (racemic), the 50% inhibitory concentration (IC50) in the data set with A549 was 5.13 µM; with MDA-MB-435, 2.87 µM; in the data set on LoVo, 3.43 µM.

For `CC[C@@]1(O)C(=O)OCc2c1cc1n(c2=O)Cc2cc3c(CN(C)C)c(O)ccc3nc2-1` [TOPOTECAN], the Activity is given as 0.94 g in data set [1], “Non-toxic” in the data set with Mus musculus [3] and 19.24 g in the data set on Mus musculus [4]. For the same compound, the inhibition in vivo at 0.5 mg/kg in data set [2] stood at 47.5%.
